Active and inactive are the calls of the source. The rule behind the calls is not given here.
Tests used:
[1] = biological target: T1, DNA topoisomerase 1 (Homo sapiens) (UniProt P11387); assay: Inhibition of recombinant human topoisomerase-1 assessed as DNA insertion by measuring drug-DNA-enzyme ternary complex formation up to 25 uM using supercoiled pBR322 DNA substrate after 30 mins by ethidium bromide staining based agarose gel electrophoresis
T1 sequence (whole entry): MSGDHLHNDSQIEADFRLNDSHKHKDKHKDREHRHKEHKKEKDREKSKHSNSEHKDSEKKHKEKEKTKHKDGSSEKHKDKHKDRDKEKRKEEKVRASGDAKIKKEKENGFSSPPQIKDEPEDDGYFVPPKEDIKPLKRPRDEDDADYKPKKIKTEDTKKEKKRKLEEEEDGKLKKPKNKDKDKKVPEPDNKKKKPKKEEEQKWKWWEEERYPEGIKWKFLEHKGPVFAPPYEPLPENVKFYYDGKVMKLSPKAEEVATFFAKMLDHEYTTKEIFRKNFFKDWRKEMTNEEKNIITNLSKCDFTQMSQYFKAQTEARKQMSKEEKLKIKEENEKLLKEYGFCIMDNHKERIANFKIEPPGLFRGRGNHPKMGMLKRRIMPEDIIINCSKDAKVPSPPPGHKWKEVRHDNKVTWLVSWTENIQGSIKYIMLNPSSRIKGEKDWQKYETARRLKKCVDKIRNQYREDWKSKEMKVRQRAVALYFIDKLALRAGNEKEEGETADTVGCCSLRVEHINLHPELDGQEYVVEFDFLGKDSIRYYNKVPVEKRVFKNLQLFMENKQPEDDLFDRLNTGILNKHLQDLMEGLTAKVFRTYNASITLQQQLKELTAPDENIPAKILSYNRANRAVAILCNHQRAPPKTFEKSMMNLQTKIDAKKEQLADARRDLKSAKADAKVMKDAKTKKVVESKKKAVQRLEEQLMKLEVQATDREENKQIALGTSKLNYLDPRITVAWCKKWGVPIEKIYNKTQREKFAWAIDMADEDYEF
Summary of the method: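 Supercoiled pBR322 DNA (0.1 µg) preincubated with compound 10 min at 25 °C, then excess Topo I (4 units) added, 30 min at 37 °C in 20 µL Tris-HCl pH 7.5 buffer with MgCl2, KCl, EDTA, DTT, BSA. Run on 1% agarose in TAE 40 min, EB post-stained, UV-imaged. Unwinding read as supercoiled retained versus relaxed.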

A549 = assay: Cytotoxicity against human A549 cells assessed as reduction in cell viability after 48 hrs by MTT assay; format: functional, cell-based; details: A549, 48 h
Summary of the method: (§1)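 MCF-7, HeLa and A549 cells seeded at 3.5 × 10^3 per well in medium with 10% FBS and left overnight. Medium then replaced with fresh medium holding a range of compound concentrations for 48 h. MTT (5 mg/mL) added, 4 h at 37 °C. Formazan dissolved in DMSO, absorbance read at 570 nm. Triplicate wells per dose; IC50 derived.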

[2] = biological target: T1, DNA topoisomerase 1 (Homo sapiens); assay: Inhibition of recombinant human topoisomerase-1 assessed as reduction in relaxation of supercoiled pBR322 DNA substrate at 100 uM after 30 mins by ethidium bromide staining based agarose gel electrophoresis relative to control
Summary of the method: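 pBR322 DNA (0.1 µg) and recombinant human Topo I (0.2 units) incubated ± compound 30 min at 37 °C in supplier's Topo I buffer; compounds from DMSO stocks. Stopped with bromophenol blue/xylene cyanol/glycerol dye. Read-out: 1% agarose in 1× TAE, 100 V for 30 min, EB stain (0.5 µg/mL). Percent inhibition from gray-scale band analysis; camptothecin positive control.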

MCF7 = assay: Cytotoxicity against human MCF7 cells assessed as reduction in cell viability after 48 hrs by MTT assay; format: functional, cell-based; details: MCF7, 48 h; summary of the method: as §1
HeLa = assay: Cytotoxicity against human HeLa cells assessed as reduction in cell viability after 48 hrs by MTT assay; format: functional, cell-based; summary of the method: as §1
[3] = biological target: T1, DNA topoisomerase 1 (Homo sapiens); assay: Inhibition of recombinant human topoisomerase-1 assessed as DNA insertion by measuring drug-DNA-enzyme ternary complex formation up to 100 uM using supercoiled pBR322 DNA substrate after 30 mins by ethidium bromide staining based agarose gel electrophoresis
Summary of the method: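 Supercoiled pBR322 DNA (0.1 µg) in Topo I buffer (50 mM Tris-HCl pH 7.5, 10 mM MgCl2, 50 mM KCl, 0.1 mM EDTA, 0.5 mM DTT, BSA) pre-incubated with compound 10 min at 25 °C. Excess Topo I (4 units) then added, 30 min at 37 °C. Read-out: 1% agarose/TAE electrophoresis, EB staining, UV imaging. Ethidium bromide positive control; camptothecin negative control.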

[4] = biological target: T1, DNA topoisomerase 1 (Homo sapiens); assay: Inhibition of recombinant human topoisomerase-1 assessed as interference in DNA binding to enzyme by measuring reduction in enzyme-DNA complex using supercoiled pBR322 DNA substrate preincubated for 20 mins followed by substrate addition measured after 3 mins by electrophoretic mobility shift assay
[5] = biological target: T1, DNA topoisomerase 1 (Homo sapiens); assay: Poison activity at recombinant human topoisomerase-1 assessed as stabilization of DNA-enzyme cleavage complex by measuring increase in linear DNA using supercoiled pBR322 DNA substrate after 30 mins by ethidium bromide staining based agarose gel electrophoresis

Compound	inhibition [1]	IC50 (A549)	inhibition [2]	IC50 (MCF7)	IC50 (HeLa)	inhibition [3]	inhibition [4]	Activity [5]
CC[n+]1c(-c2ccccc2)c2cc(N)ccc2c2ccc(N)cc21	Active							
O=C(/C=C/c1ccc(F)cc1)Nc1ccc(CC2=CC(=O)OC2)cc1		41.8 µM	12.1%	47.9 µM	> 50 µM			
C=C1OC(=O)C=C1Cc1ccc(NC(=O)Cc2ccccc2Cl)cc1		48.8 µM	21.3%	40.9 µM	42.6 µM	inactive		
CC[C@@]1(O)C(=O)OCc2c1cc1n(c2=O)Cc2cc3ccccc3nc2-1 [CAMPTOTHECIN]		0.24 µM		71.3 µM	60 µM			
C=C1OC(=O)C=C1Cc1ccc(NC(=O)Cc2ccccc2C(F)(F)F)cc1		37.5 µM	32.3%	48.7 µM	37.5 µM	inactive		
C=C1OC(=O)C=C1Cc1ccc(NC(=O)/C=C/c2ccccc2)cc1		14.8 µM	48.6%	9.49 µM	7.34 µM	inactive		
C=C1OC(=O)C=C1Cc1ccc(NC(=O)Cc2ccc(C)cc2)cc1		7.79 µM	47.9%	3.94 µM	7.12 µM	inactive		
O=C(Cc1cccc(C(F)(F)F)c1)Nc1ccc(CC2=CC(=O)OC2)cc1		> 50 µM	12.3%	40.1 µM	44 µM			
C=C1OC(=O)C=C1Cc1ccc(NC(=O)/C=C/c2ccc(F)cc2)cc1		3.46 µM	94%	4.43 µM	2.77 µM	inactive	Dose-dependent effect	Dose-dependent effect
O=C(Cc1ccc(C(F)(F)F)cc1)Nc1ccc(CC2=CC(=O)OC2)cc1		45.8 µM	11%	46.4 µM	48.8 µM			
C=C1OC(=O)C=C1Cc1ccc(NC(=O)/C=C/c2ccccc2F)cc1		7.41 µM	44.6%	13.8 µM	6.93 µM	inactive		
O=C(Cc1ccccc1C(F)(F)F)Nc1ccc(CC2=CC(=O)OC2)cc1		48.9 µM	20.3%	43.8 µM	44.6 µM			
C=C1OC(=O)C=C1Cc1ccc(NC(=O)Cc2cccc(C(F)(F)F)c2)cc1		6.69 µM	41.9%	6.15 µM	8.63 µM	inactive		
C=C1OC(=O)C=C1Cc1ccc(NC(=O)/C=C/c2cccc(F)c2)cc1		35.2 µM	34.5%	39 µM	30.2 µM	inactive		
C=C1OC(=O)C=C1Cc1ccc(NC(=O)Cc2ccc(F)cc2)cc1		22.8 µM	43.3%	16 µM	16.2 µM	inactive		
C=C1OC(=O)C=C1Cc1ccc(NC(=O)Cc2ccc(Cl)cc2)cc1		37.6 µM	30.3%	37.4 µM	35.5 µM	inactive		
C=C1OC(=O)C=C1Cc1ccc(NC(=O)Cc2ccccc2)cc1		39 µM	28.5%	> 50 µM	> 50 µM	inactive		
Cc1ccc(CC(=O)Nc2ccc(CC3=CC(=O)OC3)cc2)cc1		41.4 µM	19.4%	49.2 µM	> 50 µM			
C=C1OC(=O)C=C1Cc1ccc(NC(=O)Cc2ccc(C(F)(F)F)cc2)cc1		42.9 µM	34.9%	39.8 µM	39.7 µM	inactive		
C=C1OC(=O)C=C1Cc1ccc(NC(=O)Cc2cccc(Cl)c2)cc1		41 µM	22.5%	42.9 µM	45.8 µM	inactive		
C=C1OC(=O)C=C1Cc1ccc(NC(=O)c2ccccc2)cc1		49.8 µM	28.7%	> 50 µM	48.3 µM	inactive		
O=C(/C=C/c1cccc(F)c1)Nc1ccc(CC2=CC(=O)OC2)cc1		> 50 µM	13.1%	39 µM	49 µM			
O=C(/C=C/c1ccccc1F)Nc1ccc(CC2=CC(=O)OC2)cc1		40 µM	11.7%	> 50 µM	45.8 µM			
C=C1OC(=O)C=C1Cc1ccc(NC(=O)Cc2ccccc2F)cc1		32 µM	32.8%	48.3 µM	40.5 µM	inactive		

Reference: ChEMBL document CHEMBL3994612, “Novel 4-(4-substituted amidobenzyl)furan-2(5H)-one derivatives as topoisomerase I inhibitors” (Eur J Med Chem, 2017)
